One data set concerns MAPs-rich tubulin. As to the kind of experiment: Light scattering assay of MAPs-rich tubulin polymerization. In kind it is biochemical, goat. As to conditions: 50 µM compound, 1 mg/ml MAPs-rich tubulin, 37°C, 400 nm.
The subject of data set [1] is PC-3 cells. As to the kind of experiment: MTT cell proliferation assay, PC-3. Type of data set: cell-based, human. Summed up:
(§1)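 Cell lines were grown in medium with 10% FBS and 1% penicillin/streptomycin: PC-3 in RPMI; HeLa, MIA PaCa-2 and T24 in DMEM. Cells were seeded at 5×10^3 per well, attached overnight, then given test compound (0–500 µM, from PBS solution, diluted in medium) for 48 h. MTT was added for 4 h and formazan dissolved in DMSO. A570 was read. IC50 is the concentration giving 50% inhibition of proliferation.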
On the technique in general: Tetrazolium assays rely on reduction of a dye to a coloured formazan, in cell work by metabolically active cells.

The test system of the next data set is MIA PaCa-2 cells. The data set is described as follows: MTT cell proliferation assay, MIA PaCa-2. In kind it is cell-based. Summed up: as §1
A short description of data set [2]: Pharmacokinetics after intravenous administration. In kind it is in vivo, CD-1 mice. Summed up:
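Male CD-1 mice, fasted 3 h, received a single IV dose of test compound at 5 mg/kg in water. Blood was sampled sparsely from the retro-orbital plexus at 5 min–24 h into K2EDTA. Plasma was protein-precipitated with acetonitrile and 7-hydroxynoscapine internal standard, then quantified by positive-mode MRM LC-MS/MS (calibration 1 ng/mL–1 µg/mL). Non-compartmental analysis: linear-trapezoid AUC, CL and Vss from IV data, C0 back-extrapolated.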

The test system of the next data set is T24 bladder cancer cells. As to the kind of experiment: MTT cell proliferation assay, T24. In kind it is cell-based. Summed up:
as §1

Data set [3] relates to PC-3 cells. As to the kind of experiment: Immunofluorescence confocal microscopy of spindle morphology. In kind it is cell-based, human. As to conditions: 12h and 24h. Summed up: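 PC-3 cells were grown on glass coverslips and exposed to test compound for 12 h or 24 h. Cells were fixed in −20 °C methanol for 10 min, then blocked in 2% BSA/PBS at 37 °C for 1 h. They were stained with anti-α- and anti-γ-tubulin (1:1000, 45 min, 37 °C) and Alexa Fluor 488/555 secondaries (1:1000, 45 min, 37 °C). DNA was stained with DAPI. Slides were mounted in antifade and imaged by confocal microscopy.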

A further data set concerns HeLa cells. The data set is described as follows: MTT cell proliferation assay, HeLa. Type of data set: cell-based. Particulars: 48 h. The procedure, abridged: as §1
Data set [4] is described as follows: Pharmacokinetics after oral administration. Type of data set: in vivo, CD-1 mice. Particulars: for Fold increase in F compared to Nos: oral 50 mg/kg. Summed up:
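Male CD-1 mice (3 per group), fasted 3 h, were dosed once by oral gavage at 50 mg/kg in water. Plasma was collected by sparse retro-orbital sampling at 5 min–24 h. Samples were acetonitrile-precipitated with internal standard and assayed by LC-MS/MS (1 ng/mL–1 µg/mL). Non-compartmental analysis: linear-trapezoid AUClast, Cmax taken as observed. F is dose-normalized oral AUClast over IV (5 mg/kg) AUClast.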

A further data set deals with MAPs rich tubulin. As to the kind of experiment: GTPase activity assay. Type of data set: biochemical, goat. Particulars: different concentrations of compound, 10 min.
Another data set deals with pure tubulin. The data set is described as follows: Light scattering assay of pure tubulin polymerization. Particulars: 10 µM tubulin, 1M monosodium glutamate. In kind it is biochemical, goat.
Where [5] appears, read: male, CD-1, mouse, plasma, iv, 5 mg/kg.
The mark [6] stands for this setting: male, CD-1, mouse, plasma, po, 50 mg/kg.
Setting [7] is: oral gavage 50 mg/kg, CD-1 mice, plasma.

The pIC50 is −log10 of the IC50, conventionally taken in molar units. A low value points to a high IC50. In general, AUC(0-t) refers to the area under the concentration-time curve up to a stated or last time point. Low readings indicate less exposure, high ones more exposure. In general, Vd refers to a proportionality between amount in the body and measured concentration, not a real space. Read a high Vd as extensive tissue distribution. One may read the clearance as a measure of how efficiently the substance is removed, as volume per time. High values mean efficient removal, low ones inefficient removal. For orientation: half-life means how long it takes for the measured level to halve. A high value points to slow decline. As usually defined, the Tmax is the time from dosing to the highest level. In general, bioavailability refers to the share of a dose that reaches the circulation, judged against a reference dose that is usually intravenous. The low end stands for little systemic uptake, the high end for much systemic uptake. The term Cmax denotes the highest concentration seen after dosing.

The structures appear in SMILES notation. pIC50: −log10 of the molar value.

For `COc1ccc2c(c1OCCCS(=O)(=O)O)C(=O)O[C@@H]2[C@H]1c2c(cc3c(c2OC)OCO3)CCN1C` [Compound 6c, 3-(((S)-5-methoxy-1-((R)-4-methoxy-6-methyl-5,6,7,8-tetrahydro-[1,3]dioxolo[4,5-g]isoquinolin-5-yl)-3-oxo-1,3-dihydroisobenzofuran-4-yl)oxy)propane-1-sulfonic acid], the “Percent decrease in light scattering of MAP-tubulin” value (“Percent decrease” below) in the data set with MAPs-rich tubulin was determined as 32 ± 14%. The compound further showed a negative-log IC50 (pIC50) in the data set on PC-3 cells [1] (Homo sapiens, PC-3, 48 h) of 3.56.
With `COc1ccc2c(c1OCCCS(=O)(=O)O)C(=O)O[C@@H]2[C@H]1c2c(c(Br)c3c(c2OC)OCO3)CCN1C` [Compound 8c, 3-(((S)-1-((R)-9-bromo-4-methoxy-6-methyl-5,6,7,8-tetrahydro-[1,3]dioxolo[4,5-g]isoquinolin-5-yl)-5-methoxy-3-oxo-1,3-dihydroisobenzofuran-4-yl)oxy)propane-1-sulfonic acid], the pIC50 in the data set with MIA PaCa-2 cells (Homo sapiens, MIA PaCa-2, 48 h) was 4.74. In data set [2] (setting [5]), the AUC(0-t) was determined as 133 ng·h/mL, the C0 was found to be 307 ng/mL, the Vd worked out at 18.4 L/kg and the clearance is 584 mL/min/kg. The half-life in [2] (setting [5]) is 42 min. In the data set on T24 bladder cancer cells (48 h), this compound gave a pIC50 of 5.40. The “spindle / mitotic phenotype” value in the data set with PC-3 cells [3] is recorded as “induced a multipolar phenotype”. Also, the “Percent decrease” value in the data set with MAPs-rich tubulin is 61 ± 21%. Also, the pIC50 in the data set on HeLa cells (Homo sapiens) is 4.28. Moreover, the pIC50 in the data set on PC-3 cells [1] (Homo sapiens, PC-3, 48 h) is 4.26. In addition, in data set [4] (setting [6]), the AUC(0-t) is 240 ng·h/mL, the Tmax turned out to be 4.8 min and the bioavailability came out at 21%. Moreover, the “Fold increase in F compared to Nos” value in [4] (CD-1 mice, 50 mg/kg) turned out to be 1.7 fold.
For `COc1ccc2c(c1OCCC[N+](C)(C)C)C(=O)O[C@@H]2[C@H]1c2c(cc3c(c2OC)OCO3)CCN1C.[Br-]` [Compound 6a, 3-(((S)-5-methoxy-1-((R)-4-methoxy-6-methyl-5,6,7,8-tetrahydro-[1,3]dioxolo[4,5-g]isoquinolin-5-yl)-3-oxo-1,3-dihydroisobenzofuran-4-yl)oxy)-N,N,N-trimethylpropan-1-aminium bromide], the “Percent decrease” value in the data set with MAPs-rich tubulin worked out at 19 ± 6%.
The same measure, in the same setting: then `COc1ccc2c(c1OCCC[N+](C)(C)C)C(=O)O[C@@H]2[C@H]1c2c(c(Br)c3c(c2OC)OCO3)CCN1C.[Br-]` [Compound 8a, 3-(((S)-1-((R)-9-bromo-4-methoxy-6-methyl-5,6,7,8-tetrahydro-[1,3]dioxolo[4,5-g]isoquin-olin-5-yl)-5-methoxy-3-oxo-1,3-dihydroisobenzofuran-4-yl)oxy)-N,N,N-trimethylpropan-1-aminium bromide], with 30 ± 12%.
The compound `COc1ccc2c(c1OC)C(=O)O[C@@H]2[C@H]1c2c(cc3c(c2OC)OCO3)CCN1C` [Compound 1, Noscapine, reference compound] gave a pIC50 in the data set on MIA PaCa-2 cells (Homo sapiens, MIA PaCa-2, 48 h) of 3.98. In [2] (setting [5]), this compound displayed an area under the curve AUC(0-t) of 479 ng·h/mL, a C0 of 1210 ng/mL, a Vd of 4.55 L/kg and a clearance of 174 mL/min/kg. The compound further showed a half-life in data set [2] (setting [5]) of 23.4 min. Also, the “change in GTPase activity of MAPs-rich tubulin” value in the data set on MAPs rich tubulin is “remained almost unchanged”. In the data set on T24 bladder cancer cells (48 h), the pIC50 was 4.08. Further, in the data set with MAPs-rich tubulin, the “Percent decrease” value stood at 11 ± 4%. For the same compound, the “% Decrease in light scattering of pure tubulin” value (from here on “% Decrease in light scattering”) in the data set with pure tubulin (10 µM compound) is 5±1.5%. In addition, the “% Decrease in light scattering” value in the data set on pure tubulin (25 µM compound) stood at 9±2.6%. The “% Decrease in light scattering” value in the data set with pure tubulin (50 µM compound) came out at 13±2.9%. In the data set on HeLa cells (Homo sapiens), the negative-log IC50 (pIC50) is 3.36. The same compound had a pIC50 with PC-3 cells [1] (Homo sapiens, PC-3, 48 h) of 4.00. In data set [4] (setting [6]), the AUC(0-t) stood at 603 ng·h/mL, the time of peak concentration (Tmax) is 4.8 min and the bioavailability is 13%. This compound also came in with a peak concentration (Cmax) in [4] (oral gavage 50 mg/kg, CD-1 mice, plasma, listed as Nos, 50 mg/kg) of 1156 ± 19 ng/mL.
Turning to `COc1ccc2c(c1OC)C(=O)O[C@@H]2[C@H]1c2c(c(NCCCS(=O)(=O)O)c3c(c2OC)OCO3)CCN1C` [Compound 4c, 3-(((R)-5-((S)-4,5-dimethoxy-3-oxo-1,3-dihydroisobenzofuran-1-yl)-4-methoxy-6-methyl-5,6,7,8-tetrahydro-[1,3]dioxolo[4,5-g]isoquinolin-9-yl)amino)propane-1-sulfonic acid], the “Percent decrease” value with MAPs-rich tubulin amounted to 27 ± 10%.
Same read-out and setting: then `COc1ccc2c(c1OC)C(=O)O[C@@H]2[C@H]1c2c(c(NCCC[N+](C)(C)C)c3c(c2OC)OCO3)CCN1C.[Br-]` [Compound 4a, 3-(((R)-5-((S)-4,5-dimethoxy-3-oxo-1,3-dihydroisobenzofuran-1-yl)-4-methoxy-6-methyl-5,6,7,8-tetrahydro-[1,3]dioxolo[4,5-g]isoquinolin-9-yl)amino)-N,N,N-trimethylpropan-1-aminium bromide], with 29 ± 5%.
Consider `COc1ccc2c(c1OCCCCS(=O)(=O)O)C(=O)O[C@@H]2[C@H]1c2c(c(Br)c3c(c2OC)OCO3)CCN1C` [Compound 8b, 4-(((S)-1-((R)-9-bromo-4-methoxy-6-methyl-5,6,7,8-tetrahydro-[1,3]dioxolo[4,5-g]isoquin-olin-5-yl)-5-methoxy-3-oxo-1,3-dihydroisobenzofuran-4-yl)oxy)butane-1-sulfonic acid], for which the pIC50 in the data set on MIA PaCa-2 cells (MIA Paca-2, 48 h, MTT) was 4.40; with T24 bladder cancer cells (T24, 48 h, MTT), 4.49; in the data set on HeLa cells (MTT), 4.28; with PC-3 cells [1] (PC-3 cells, 48 h, MTT), 4.54. The CL in [2] (IV 5 mg/kg, CD-1 mice) came out at 512 mL/min/kg. Besides, the VSS in [2] (IV 5 mg/kg, CD-1 mice) is on record as 23.81 L/kg. Further, the half-life in [2] (IV 5 mg/kg, CD-1 mice) stood at 22.8 min. In addition, the AUClast came out at 145.41 ng·h/mL in [2] (IV 5 mg/kg, CD-1 mice, plasma) and 164 ng·h/mL in data set [4] (setting [7]). The C0 in data set [2] (back extrapolated concentration, IV 5 mg/kg, CD-1 mice, plasma) is 259.39 ng/mL. For the same compound, the “spindle / mitotic phenotype” value in the data set on PC-3 cells [3] is given as “induced a multipolar phenotype”. Besides, the “Percent decrease” value in the data set with MAPs-rich tubulin is listed as 68 ± 18%. Also, the “Bioavailability F” value in data set [4] (dose normalized AUClast, oral 50 mg/kg vs IV 5 mg/kg, CD-1 mice) came to 11. Also, the “Fold increase in F compared to Nos” value in [4] (CD-1 mice, 50 mg/kg) was 0.9 fold. Also, the time of peak concentration (Tmax) in [4] (oral gavage 50 mg/kg, CD-1 mice) was determined as 4.8 min. This compound also had a Cmax in data set [4] (setting [7]) of 14 ± 7 ng/mL.
For the compound `COc1ccc2c(c1OC)C(=O)O[C@@H]2[C@H]1c2c(c(Br)c3c(c2OC)OCO3)CCN1C` [Compound 2, (S)-3-((R)-9-bromo-4-methoxy-6-methyl-5,6,7,8-tetrahydro-[1,3]dioxolo[4,5-g]isoquinolin-5-yl)-6,7-dimethoxyisobenzofuran-1(3H)-one, reference compound], the negative-log IC50 (pIC50) was 3.72 with T24 bladder cancer cells (48 h) and 3.36 with HeLa cells (Homo sapiens).
For the compound `COc1ccc2c(c1OC)C(=O)O[C@@H]2[C@H]1c2c(c(NCCCCS(=O)(=O)O)c3c(c2OC)OCO3)CCN1C` [Compound 4b, 4-(((R)-5-((S)-4,5-dimethoxy-3-oxo-1,3-dihydroisobenzofuran-1-yl)-4-methoxy-6-methyl-5,6,7,8-tetrahydro-[1,3]dioxolo[4,5-g]isoquinolin-9-yl)amino)butane-1-sulfonic acid], in the data set on MAPs-rich tubulin, the “Percent decrease” value is on record as 30 ± 9%. The pIC50 with PC-3 cells [1] (Homo sapiens, PC-3, 48 h) is 3.31.
`COc1cc([C@@H]2c3cc4c(cc3[C@H](O)[C@H]3COC(=O)[C@H]23)OCO4)cc(OC)c1OC` [podophyllotoxin]: the “change in GTPase activity of MAPs-rich tubulin” value in the data set with MAPs rich tubulin is given as “decreased”.

The record behind these values is publication PMC4363136 (Biochemical pharmacology, 2014).
